The target of the experiment is Calcium-activated potassium channel subunit alpha-1 (Mus musculus) (UniProt Q08460). In words: Percent opening of mouse maxi-K channel expressed in xenopus oocyte at a concentration of 20 umolar under voltage clamp. It counts as functional. The note with it: Xenopus laevis oocytes. The method, boiled down:
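Xenopus laevis oocytes injected with mSlo cRNA 2–6 days before recording, kept at 17 °C in ND96 (mM: NaCl 90, KCl 1.0, CaCl2 1.0, MgCl2 1.0, HEPES 5.0, pH 7.5) with 5% horse serum and penicillin/streptomycin. Two-electrode voltage clamp, steps 500–750 ms, +20 mV increments from −60 mV holding to +140 mV. Compound gravity-perfused at 20 μM. Iberiotoxin-sensitive outward current expressed as percent of control; mean of ≥5 oocytes.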

Calcium-activated potassium channel subunit alpha-1 (Mus musculus), sequence (Q08460 whole entry, the tested form may be a part): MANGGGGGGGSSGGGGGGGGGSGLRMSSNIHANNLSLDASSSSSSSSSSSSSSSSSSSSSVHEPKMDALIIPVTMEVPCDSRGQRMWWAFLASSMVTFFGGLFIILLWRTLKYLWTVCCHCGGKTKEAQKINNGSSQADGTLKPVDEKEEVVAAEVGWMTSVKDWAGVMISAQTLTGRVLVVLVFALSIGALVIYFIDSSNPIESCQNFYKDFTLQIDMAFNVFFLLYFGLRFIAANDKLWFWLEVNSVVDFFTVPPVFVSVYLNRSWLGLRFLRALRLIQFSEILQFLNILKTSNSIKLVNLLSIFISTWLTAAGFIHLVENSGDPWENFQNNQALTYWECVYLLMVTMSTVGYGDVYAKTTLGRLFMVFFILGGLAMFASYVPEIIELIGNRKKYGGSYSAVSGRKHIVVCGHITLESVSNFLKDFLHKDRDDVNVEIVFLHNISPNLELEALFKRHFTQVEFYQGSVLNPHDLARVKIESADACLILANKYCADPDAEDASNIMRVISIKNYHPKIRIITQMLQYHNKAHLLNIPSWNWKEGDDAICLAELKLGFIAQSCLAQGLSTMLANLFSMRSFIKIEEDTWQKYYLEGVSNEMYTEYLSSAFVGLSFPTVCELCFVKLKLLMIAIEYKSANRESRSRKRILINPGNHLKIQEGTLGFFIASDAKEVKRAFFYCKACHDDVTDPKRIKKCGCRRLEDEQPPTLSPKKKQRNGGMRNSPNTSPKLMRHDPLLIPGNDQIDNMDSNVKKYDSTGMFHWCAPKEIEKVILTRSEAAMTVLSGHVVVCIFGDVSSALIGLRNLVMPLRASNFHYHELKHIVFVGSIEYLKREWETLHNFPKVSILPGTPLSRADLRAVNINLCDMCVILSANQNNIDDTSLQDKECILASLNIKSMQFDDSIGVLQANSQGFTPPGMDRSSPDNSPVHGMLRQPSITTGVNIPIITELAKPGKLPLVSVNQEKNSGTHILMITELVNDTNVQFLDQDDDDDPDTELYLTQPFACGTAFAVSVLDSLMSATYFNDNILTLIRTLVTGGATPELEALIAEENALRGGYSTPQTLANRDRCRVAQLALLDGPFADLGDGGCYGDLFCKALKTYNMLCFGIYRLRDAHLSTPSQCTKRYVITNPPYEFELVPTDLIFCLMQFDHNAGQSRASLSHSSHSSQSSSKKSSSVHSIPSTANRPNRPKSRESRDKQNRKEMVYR

In the case of `O=c1[nH]c2cc(C(F)(F)F)ccc2n1-c1cc(Cl)ccc1O`, the Activity worked out at 132%. The result for `Oc1ccc(Cl)cc1-n1c(O)nnc1-c1cc(C(F)(F)F)cc(C(F)(F)F)c1` reads 159%. As to `Oc1ccc(Cl)cc1-n1c(O)nnc1-c1ccc(C(F)(F)F)cc1`, the Activity stood at 121%. The figure for `Oc1ccc(Cl)cc1Cn1c(O)nnc1-c1ccc(C(F)(F)F)cc1` is 109%.

With `Oc1ccc(Cl)cc1-n1c(O)nnc1-c1ccc(F)cc1`, the Activity was 118%. For `Oc1ccc(Cl)cc1-n1cnnc1-c1ccc(C(F)(F)F)cc1`, the Activity worked out at 102%. `O=c1onc(-c2cc(C(F)(F)F)cc(C(F)(F)F)c2)n1-c1cc(Cl)ccc1O`: the Activity is 92%. For `Cn1nc(-c2ccc(C(F)(F)F)cc2)n(-c2cc(Cl)ccc2O)c1=O`, the Activity turned out to be 93%. With `Oc1ccc(Cl)cc1-n1c(O)nnc1-c1ccccc1`, the Activity came to 101%. Turning to `Oc1ccc(Cl)cc1Cc1nccn1-c1ccc(C(F)(F)F)cc1`, the Activity turned out to be 105%. For `Oc1ccc(Cl)cc1-c1nnc(O)n1Cc1ccc(C(F)(F)F)cc1`, the Activity is 128%. For the compound `Oc1ccc(-n2c(O)nnc2-c2ccc(C(F)(F)F)cc2)cc1Cl`, the Activity is 99%. For `Oc1ccc(Cl)c(-n2c(O)nnc2-c2ccc(C(F)(F)F)cc2)c1`, the Activity amounted to 101%.

In the case of `Oc1ccc(Cl)cc1-n1cncc1-c1ccc(C(F)(F)F)cc1`, the Activity was 126%. Consider `O=c1onc(-c2ccc(C(F)(F)F)cc2)n1Cc1cc(Cl)ccc1O`, for which the Activity amounted to 101%. Take `Oc1ccc(Cl)cc1-n1c(O)nnc1Cc1ccc(C(F)(F)F)cc1`: the Activity worked out at 125%. Turning to `Oc1ccc(Cl)cc1-n1c(S)nnc1-c1ccc(C(F)(F)F)cc1`, the Activity is 128%. `Oc1ccc(Cl)cc1-n1c(O)nnc1-c1cccc(C(F)(F)F)c1`: the Activity amounted to 138%. Consider `O=c1[nH]c2cc(C(F)(F)F)ccc2n1-c1cc(C(F)(F)F)ccc1O`, for which the Activity is 116%.

As to `Nc1nnc(-c2ccc(C(F)(F)F)cc2)n1-c1cc(Cl)ccc1O`, the Activity was found to be 117%. As for `Oc1ccc(Cl)cc1-c1nnc(O)n1-c1ccc(C(F)(F)F)cc1`, the Activity stood at 123%. Turning to `Oc1ccc(Cl)cc1Cc1nnc(O)n1-c1ccc(C(F)(F)F)cc1`, the Activity is 84%. The figure for `Oc1ccc(Cl)cc1-n1c(O)nnc1-c1ccccc1C(F)(F)F` is 107%.

Source of the values: ChEMBL document CHEMBL1135993, “4,5-diphenyltriazol-3-ones: openers of large-conductance Ca(2+)-activated potassium (maxi-K) channels” (J Med Chem, 2002).
